Reference: ChEMBL document CHEMBL1144572, “Synthesis and biological evaluation of gamma-aminophosphonates as potent, subtype-selective sphingosine 1-phosphate receptor agonists and antagonists” (Bioorg Med Chem, 2007)
Activity calls are given as the source filed them. The rule behind the calls is not given here.

How the values were obtained:
[1] = molecular target: T1, Sphingosine 1-phosphate receptor 4 (Homo sapiens) (UniProt O95977); test: Efficacy at human S1P4 receptor expressed in HEK293T cells relative to S1P; format: functional, cell-based; conditions: HEK-293T
T1 sequence (whole entry): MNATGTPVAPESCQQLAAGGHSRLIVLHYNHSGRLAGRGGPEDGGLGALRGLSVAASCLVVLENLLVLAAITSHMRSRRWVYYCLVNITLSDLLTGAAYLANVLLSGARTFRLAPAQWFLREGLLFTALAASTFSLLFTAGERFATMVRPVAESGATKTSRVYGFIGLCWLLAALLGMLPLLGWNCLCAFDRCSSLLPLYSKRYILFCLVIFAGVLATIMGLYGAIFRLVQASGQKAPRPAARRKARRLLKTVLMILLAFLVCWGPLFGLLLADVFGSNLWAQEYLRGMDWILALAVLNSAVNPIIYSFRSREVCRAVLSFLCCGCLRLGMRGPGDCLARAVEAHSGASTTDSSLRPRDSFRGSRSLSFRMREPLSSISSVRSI
In short: (§1)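 Individual human S1P receptor subtypes co-expressed with individual G protein subunits in HEK293T cells; [γ-35S]GTP binding. Emax normalized to the maximal activation by endogenous S1P at each receptor.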

[2] = molecular target: T2, Sphingosine 1-phosphate receptor 4 (Homo sapiens, UniProt O95977); test: Activity at human S1P4 receptor expressed in HEK293T cells by [35S]GTP-gamma-S binding assay; format: functional, cell-based, HEK-293T
T2 sequence (O95977 whole entry): T1 sequence (whole entry)
In short: (§2)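 Individual human S1P receptor subtypes and individual G protein subunits forced into expression in HEK293T cells; receptor-dependent [γ-35S]GTP binding measured in vitro. EC50 in nM as the mean of at least three experiments.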

[3] = molecular target: T3, Sphingosine 1-phosphate receptor 3 (Homo sapiens, UniProt Q99500); test: Efficacy at human S1P3 receptor expressed in HEK293T cells relative to S1P; format: functional, cell-based; conditions: HEK-293T; in short: as §1
[4] = molecular target: T4, Sphingosine 1-phosphate receptor 5 (Homo sapiens, UniProt Q9H228); test: Efficacy at human S1P5 receptor expressed in HEK293T cells relative to S1P; format: functional, cell-based; conditions: HEK-293T; in short: as §1
[5] = molecular target: T5, Sphingosine 1-phosphate receptor 2 (Homo sapiens, UniProt O95136); test: Activity at human S1P2 receptor expressed in HEK293T cells by [35S]GTP-gamma-S binding assay; format: functional, cell-based; conditions: for Activity: HEK-293T; in short: as §2
[6] = molecular target: T5, Sphingosine 1-phosphate receptor 2; test: Efficacy at human S1P2 receptor expressed in HEK293T cells relative to S1P; format: functional, cell-based; conditions: HEK-293T; in short: as §1
[7] = molecular target: T3, Sphingosine 1-phosphate receptor 3; test: Activity at human S1P3 receptor expressed in HEK293T cells by [35S]GTP-gamma-S binding assay; format: functional, cell-based, HEK-293T; conditions: for Activity: HEK-293T; in short: as §2
[8] = molecular target: T6, Sphingosine 1-phosphate receptor 1 (Homo sapiens, UniProt P21453); test: Activity at human S1P1 receptor expressed in HEK293T cells by [35S]GTP-gamma-S binding assay; format: functional, cell-based, HEK-293T; conditions: for Activity: HEK-293T; in short: as §2
[9] = molecular target: T4, Sphingosine 1-phosphate receptor 5; test: Activity at human S1P5 receptor expressed in HEK293T cells by [35S]GTP-gamma-S binding assay; format: functional, cell-based, HEK-293T; in short: as §2
[10] = molecular target: T6, Sphingosine 1-phosphate receptor 1; test: Efficacy at human S1P1 receptor expressed in HEK293T cells relative to S1P; format: functional, cell-based; conditions: HEK-293T; in short: as §1
Mus musculus [11] = test: Effect on vascular permeability in C57BL/6 mouse assessed as capillary leakage in lung at 25 mg/kg by Evans blue extravasation assay; format: functional, organism-based; parameters: dose 25 mg/kg
In short: (§3)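 C57BL/6 mice given compound (25 mg/kg) or vehicle (2% hydroxypropyl β-cyclodextrin) two hours before 2% Evans blue dye (20 mg/kg) via jugular vein. Tissues harvested 30 min later. Dye extracted into formamide, read spectrometrically and quantified against a standard curve. n = 4 per group, mean ± SE, compared with vehicle.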

[12] = molecular target: T6, Sphingosine 1-phosphate receptor 1; test: Displacement of [32P]S1P from human S1P1 receptor expressed in HEK293T cells; format: cell-based, HEK-293T
[13] = molecular target: T3, Sphingosine 1-phosphate receptor 3; test: Displacement of [32P]S1P from human S1P3 receptor expressed in HEK293T cells; format: cell-based, HEK-293T
Mus musculus [14] = test: Inhibition of VPC44152-evoked lymphopenia in mouse at 22 mg/kg; format: functional, organism-based; parameters: dose 22 mg/kg
Mus musculus [15] = test: Effect on vascular permeability in C57BL/6 mouse assessed as capillary leakage in kidney at 25 mg/kg by Evans blue extravasation assay; format: functional, organism-based; parameters: dose 25 mg/kg; in short: as §3

T6 sequence (P21453 whole entry): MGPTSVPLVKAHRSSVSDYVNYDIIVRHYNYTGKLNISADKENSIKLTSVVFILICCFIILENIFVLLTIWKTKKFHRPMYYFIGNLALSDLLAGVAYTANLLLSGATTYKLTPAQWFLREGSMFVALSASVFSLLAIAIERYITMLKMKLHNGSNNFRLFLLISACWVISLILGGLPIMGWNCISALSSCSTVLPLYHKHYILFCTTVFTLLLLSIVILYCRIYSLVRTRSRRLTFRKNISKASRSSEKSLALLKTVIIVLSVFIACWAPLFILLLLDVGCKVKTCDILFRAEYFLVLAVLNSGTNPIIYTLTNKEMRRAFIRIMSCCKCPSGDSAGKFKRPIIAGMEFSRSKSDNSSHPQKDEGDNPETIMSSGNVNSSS
T5 sequence (O95136 whole entry): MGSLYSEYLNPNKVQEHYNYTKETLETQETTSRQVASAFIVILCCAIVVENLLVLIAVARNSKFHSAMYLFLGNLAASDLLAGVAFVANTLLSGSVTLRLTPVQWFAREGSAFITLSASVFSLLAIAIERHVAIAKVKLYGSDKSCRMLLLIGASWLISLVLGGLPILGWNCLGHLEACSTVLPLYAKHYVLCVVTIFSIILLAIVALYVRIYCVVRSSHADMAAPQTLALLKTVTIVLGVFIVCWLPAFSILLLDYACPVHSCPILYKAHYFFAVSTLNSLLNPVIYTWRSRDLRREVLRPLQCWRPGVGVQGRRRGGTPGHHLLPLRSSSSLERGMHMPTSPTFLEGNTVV
T3 sequence (Q99500 whole entry): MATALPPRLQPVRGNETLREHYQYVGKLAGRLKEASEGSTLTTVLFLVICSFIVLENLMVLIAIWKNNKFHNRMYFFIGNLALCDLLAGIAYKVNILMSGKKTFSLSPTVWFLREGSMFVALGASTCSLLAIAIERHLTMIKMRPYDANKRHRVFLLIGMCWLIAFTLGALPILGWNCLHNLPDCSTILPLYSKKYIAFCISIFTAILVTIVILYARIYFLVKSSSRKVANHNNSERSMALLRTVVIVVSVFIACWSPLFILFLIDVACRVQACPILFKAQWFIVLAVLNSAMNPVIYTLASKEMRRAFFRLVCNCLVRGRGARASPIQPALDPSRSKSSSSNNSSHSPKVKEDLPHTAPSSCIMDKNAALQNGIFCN
T4 sequence (Q9H228 whole entry): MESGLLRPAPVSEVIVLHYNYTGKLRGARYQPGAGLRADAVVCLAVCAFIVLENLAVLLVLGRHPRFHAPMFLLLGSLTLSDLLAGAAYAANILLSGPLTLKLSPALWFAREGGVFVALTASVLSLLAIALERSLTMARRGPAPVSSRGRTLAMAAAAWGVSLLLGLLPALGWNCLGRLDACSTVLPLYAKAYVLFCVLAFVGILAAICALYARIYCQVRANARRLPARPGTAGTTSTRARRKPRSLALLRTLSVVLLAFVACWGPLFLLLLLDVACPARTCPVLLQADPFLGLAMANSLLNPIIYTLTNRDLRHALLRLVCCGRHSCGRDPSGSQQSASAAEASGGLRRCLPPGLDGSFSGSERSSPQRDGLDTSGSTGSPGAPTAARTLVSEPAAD

Row | Structure (SMILES) | ECmax [1] | EC50 [2] | ECmax [3] | ECmax [4] | Activity [5] | ECmax [6] | EC50 [7] | EC50 [8] | EC50 [5] | EC50 [9] | Activity [7] | Activity ([9]; HEK-293T) | Activity [8] | Activity [10] | Ki [12] | Ki [13] | Activity (Mus musculus [11]) | Activity (Mus musculus [14]) | Activity (Mus musculus [15])
1 | CCCCCCCCc1ccc(CCC(N)(CO)COP(=O)(O)O)cc1 (stereo not drawn) | 0.9 | 0.004 µM | 0.5 | 0.56 | inactive | 0 |  |  |  |  |  |  |  |  |  |  |  |  | 
2 | CCCCCCCCCCc1ccc(NC(=O)[C@H](N)CC(F)P(=O)(O)O)cc1 (stereo partly drawn) |  |  | 0.96 |  |  | 0.47 | 0.023 µM | 0.0021 µM | 0.49 µM |  |  |  |  |  |  |  |  |  | 
3 | CCCCCCCCc1ccc(OC[C@@H](O)CCP(=O)(O)O)cc1 | 0.45 | 440 µM | 0 | 0 | inactive | 0 |  | 0.033 µM |  |  | inactive | inactive |  |  |  |  |  |  | 
4 | CCCCCCCCc1ccc(OC[C@H](N)CCP(=O)(O)O)cc1 | 0.9 | 0.15 µM | 0.53 | 0.5 |  | 0.5 | 0.1 µM | 0.14 µM | 0.53 µM | 0.047 µM |  |  |  |  |  |  |  |  | 
5 | CCCCCCCCc1ccc(OC[C@@H](N)CCP(=O)(O)O)cc1 | 0.71 | 0.147 µM | 0 | 0.41 | inactive | 0 |  | 0.068 µM |  | 0.031 µM | inactive |  |  |  |  |  |  |  | 

Second part, led by results:

Row | ECmax [1] | EC50 [2] | ECmax [3] | ECmax [4] | Activity [5] | ECmax [6] | EC50 [7] | EC50 [8] | EC50 [5] | EC50 [9] | Activity [7] | Activity ([9]; HEK-293T) | Activity [8] | Activity [10] | Ki [12] | Ki [13] | Structure (SMILES) | Activity (Mus musculus [11]) | Activity (Mus musculus [14]) | Activity (Mus musculus [15])
6 | 0.8 | 2.3 µM | 0.38 | 0.64 | inactive | 0 | 0.27 µM | 0.027 µM |  | 0.076 µM |  |  |  |  |  |  | CCCCCCCCc1ccc(NC(=O)[C@H](N)CCP(=O)(O)O)cc1 |  |  | 
7 |  |  | 0 |  | inactive | 0 |  |  |  |  | inactive |  | inactive |  |  |  | CCCCCCCCc1cccc(NC(=O)[C@@H](N)CCP(=O)(O)O)c1 |  |  | 
8 |  |  | 0.3 |  | inactive | 0 | 15 µM | 1.2 µM |  |  |  |  |  | inactive |  |  | CCCCCCCCc1ccc(NC(=O)[C@@H](N)CCP(=O)(O)O)cc1 |  |  | 
9 | 1.42 | 6.1 µM | 0 | 0.73 | inactive | 0 |  |  |  | 0.033 µM | inactive |  | inactive |  | 0.03 µM | 0.3 µM | CCCCCCCCc1cccc(NC(=O)[C@H](N)CCP(=O)(O)O)c1 | Active | Active | Active
10 |  |  | 0 |  |  |  |  |  |  |  | inactive |  | inactive |  |  |  | CCCCCCCc1cccc(NC(=O)[C@H](N)CCP(=O)(O)O)c1 |  |  | 
11 | 1.18 | 0.34 µM | 0 | 0.61 | inactive | 0 |  | 0.03 µM |  | 0.041 µM | inactive |  |  |  |  |  | CCCCCCCCc1cccc(NC[C@H](N)CCP(=O)(O)O)c1 |  |  | 
12 | 0.67 | 0.23 µM | 0.88 | 0.77 |  | 0.5 | 0.043 µM | 0.0036 µM | 0.27 µM | 0.03 µM |  |  |  |  |  |  | CCCCCCCCCCc1ccc(NC(=O)[C@H](N)CCP(=O)(O)O)cc1 |  |  | 
